In the library only some 1.7% were active in any assay of this set; here they are far more common.
DNMT1 inh: inhibitors of human DNMT1; P26358; DNMT1 molecular beacon, Hinp1I cleavage, fluorescence; inhibition (reported as % activation of signal), % at 10 µM; hit rate 0.83% among 360,000; in the data active means inhibition above about 50%
LMPTP block: blocks human LMPTP phosphatase; recombinant LMPTP-A, OMFP fluorogenic substrate, fluorescence intensity; AID 651560; P24666; hit rate 0.22% among 360,000; inhibition, % at 20 µM;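 active means compounds that cut the enzyme signal by at least half of the control window in the single-dose screen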;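 further: plate controls were DMSO wells with enzyme plus substrate for no effect and substrate without enzyme for full effect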
Target sequence (P24666 whole entry, looked up): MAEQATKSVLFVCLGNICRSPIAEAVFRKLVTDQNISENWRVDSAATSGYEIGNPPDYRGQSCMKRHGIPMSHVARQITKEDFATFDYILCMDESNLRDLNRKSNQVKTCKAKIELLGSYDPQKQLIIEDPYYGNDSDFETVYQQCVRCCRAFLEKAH
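Assay system: LMPTP-A enzyme. Input: 0.625 nM LMPTP-A final. Probe or stimulus: 400 µM OMFP. Compound dosing: single 20 µM dose. Schedule: 50 min dark incubation at room temperature. Detection: fluorescence intensity of OMFP turnover product. Read-out: percent inhibition versus substrate-only and uninhibited controls. Benchmarks: no-enzyme low control, uninhibited high control.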
SUMO1 PPI mod: alters human SUMO1 binding to SIM partners; inhibition, % at 20 µM; SUMO1 binding to a labelled peptide, TR-FRET, 1 h; P63165; hit rate 0.33% among 360,000; AID 602429; in the data active means inhibition above about 37%
Target sequence (P63165 whole entry, looked up): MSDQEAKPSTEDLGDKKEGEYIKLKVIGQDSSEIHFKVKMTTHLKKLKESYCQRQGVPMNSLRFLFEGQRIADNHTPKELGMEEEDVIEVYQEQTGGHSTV
STEP inh: STEP (human) phosphatase inhibition; hit rate 0.25% among 360,000; recombinant STEP, OMFP fluorogenic substrate, fluorescence; inhibition, % at 20 µM; P54829;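 active means inhibition at 20 µM, scaled per plate between control wells, above about 37%, limit read from the data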;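 further: 0% = DMSO with enzyme and substrate and 100% = substrate only without enzyme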
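Assay system: isolated STEP enzyme / Timing: 20 min at room temperature, dark / Doses: 20 µM, 1% DMSO / Technique: fluorescence intensity, excitation 480 nm, emission 540 nm / Reagent: fluorogenic phosphatase substrate OMFP at 25 µM final / Measure: percent inhibition scaled to no-enzyme and uninhibited-enzyme controls, plate-pattern corrected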
Scp-1 inhibitor: Scp-1 (human) phosphatase inhibition | Recombinant Scp1, phosphopeptide, malachite green phosphate absorbance | inhibition, % at 20 µM | hit rate 0.88% among 340,000;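 active means inhibition above about 50% at 20 µM, limit read from the data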;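 further: plate controls were DMSO wells with enzyme for no effect and wells lacking enzyme for full effect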
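Times: enzyme reaction 45 min at room temperature, colour 5 min, stabilisation 30 min. Material: SCP-1 catalytic fragment, aa 76-261. Medium: Acidic Tris acetate buffer with magnesium and detergent. Signal: colorimetric free-phosphate detection, absorbance 630 nm. Read-out basis: % inhibition of SCP-1 phosphate liberation. Reagent: Phosphorylated 17-residue peptide substrate.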
DNMT1 inh conf: confirmation of human DNMT1 inhibitors. shares compounds with DNMT1 inh. DNMT1 molecular beacon HinP1I cleavage, fluorescence. inhibition, % at 10 µM. hit rate 8% among 2,300. AID 602385;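 active means average inhibition of at least 30% in the single-concentration confirmation test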
Beacon interf: beacon fluorescence artifact counter-screen; shares compounds with DNMT1 inh; hit rate 1% among 2,300; activation (fluorescence interference), % at 10 µM; DNMT1 molecular beacon spectral interference counterscreen, fluorescence 485/520;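 active means activation of at least 30% at 10 µM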;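 further: DNMT1 catalytic domain with a HinP1I cleavage step and a FAM/dabcyl DNA beacon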
* marks the source's active call; other numbers are inactive results; · = not tested or not shown.

SMILES	DNMT1 inh	LMPTP block	SUMO1 PPI mod	STEP inh	Scp-1 inhibitor	DNMT1 inh conf	Beacon interf
COc1ccc2sc3c(=O)[nH]c4ccccc4c3c2c1	58*	1	7	3	-5	5	4
CCCNC(=O)c1ccc2c(=O)n3c(-c4ccc(C)cc4)csc3nc2c1	53*	-2	-20	1	5	13	-2
COc1ccc(Cl)cc1NC(=O)C1Cc2cc(S(=O)(=O)N3CCCC3)ccc2N1C(C)=O (centres undefined)	-8	-1	3	0	1	·	·
Cn1c(=O)c2cc(NC(=O)NCCc3ccccc3)ccc2n1Cc1ccccc1	69*	-2	5	2	·	0	1
O=C(C[C@H]1C/C=C\C[C@H](Cc2ccc(F)cc2)C(=O)O[C@@H](c2ccccc2)CNC1=O)N[C@@H](CO)Cc1ccccc1	63*	-1	-2	-2	-3	0	-6
O=C(Nc1nc(-c2ccccn2)cs1)c1ccco1	13	6	23	4	-5	·	·
O=C(COc1ccc(/C=N/NC(=O)c2cc3ccccc3o2)cc1Br)Nc1ccccc1	64*	29	-1	64*	83*	-3	-9
N#Cc1c2nc3ccccc3nc2n2cc(NC(=O)c3ccc(F)cc3)ccc12	103*	45	23	16	12	3	-6
COc1cc(C(=O)N/N=C/c2cc([N+](=O)[O-])cs2)cc(OC)c1OC	1	2	-22	1	0	·	·
O=c1oc2c(O)cccc2cc1-c1nc2ccccc2[nH]1	63*	66*	-4	3	9	15	20
CCCC[N+](C)(C)CCC(=O)NC(C)(C)CS(=O)(=O)[O-]	66*	-1	1	7	43	5	1
COCCCn1c(SCC(=O)NC2CCCC2)nnc1-c1cccs1	2	-1	3	0	-1	·	·
COc1ccc(CNC(=O)c2noc3c2CCCCC3)cc1	2	-1	4	-4	-11	·	·
CSc1nsc2nc(=O)c(/C=C3\C(C)=Nc4ccc(C)cc43)c(N)n12	-4	8	7	0	-11	·	·
O=C(NC1CCCCC1)C1c2ccccc2C(=O)N1Cc1ccc2c(c1)OCO2 (centres undefined)	4	1	-1	-1	-3	·	·
CSc1ccccc1C(=O)OCC(=O)NC1CCCCCCC1	-2	0	-3	0	·	·	·
CC(=O)c1ccc(N2CCN(S(=O)(=O)c3c(C)[nH]c(C)c3C(=O)N3CCCCC3)CC2)cc1	-2	-1	-5	1	-6	·	·
O=C1CC(N2CCN(c3nc4ccccc4s3)CC2)C(=O)N1Cc1cccs1 (centres undefined)	-4	0	1	-2	-3	·	·
Cc1ccc(NC(=O)CSc2nc3ccccc3c3nc4ccccc4n23)cc1	52*	0	2	0	3	2	-6
COc1ccccc1CCNC(C)CCc1ccc(O)cc1 (centres undefined)	68*	-1	0	-4	-5	11	3
CC(Oc1ccc(S(=O)(=O)N2CCCC2)cc1[N+](=O)[O-])C(=O)NC1(C#N)CCCCC1 (centres undefined)	2	0	-18	-1	-4	·	·
COc1cc(OC)cc(-c2noc([C@@H]3O[C@H](CO)[C@H](O)[C@H](O)[C@H]3O)n2)c1	1	-1	4	-1	·	·	·
OC1CCC2CN3CCc4c([nH]c5ccccc45)C3CC2C1 (centres undefined)	-8	4	-17	-4	·	·	·
C=CCSc1ncc(C#N)c(N)n1	1	-1	4	0	2	·	·
Cc1cc2cc(CNC(=S)NCc3ccccc3)ccc2n1C	77*	19	-4	5	3	2	2
CCN1CCN(c2ccc(S(=O)(=O)N3CCCCC3)cc2NC(=O)c2cc3ccccc3o2)CC1	-5	2	4	2	5	·	·
